From article PMC12311552 (Molecular Metabolism, 2025)
Numbered stars: 1 amine (or outer) side, 2 acyl side, 3 side chain; on linkers, the order of the positions; unused ones are H or OH. Side chains are listed from the residue outwards. Peptide text beside a SMILES is read from it. * marks the point of attachment. Cy5(nonsulfonated) = CN1C(=CC=CC=CC2=[N+](CCCCCC(=O)*)c3ccccc3C2(C)C)C(C)(C)c2ccccc21; C18 diacid = O=C(O)CCCCCCCCCCCCCCCCC(=O)*; γGlu = O=C(O)[C@H](CCC(=O)[*:2])N[*:1]; Isovaleryl = CC(C)CC(=O)*; AEEA = NCCOCCOCC(=O)O

How the values were obtained:
human NPY2R (human) = human NPY2R (human) (UniProt P49146); test: radioligand binding
Chain of human NPY2R (human) (P49146 whole entry): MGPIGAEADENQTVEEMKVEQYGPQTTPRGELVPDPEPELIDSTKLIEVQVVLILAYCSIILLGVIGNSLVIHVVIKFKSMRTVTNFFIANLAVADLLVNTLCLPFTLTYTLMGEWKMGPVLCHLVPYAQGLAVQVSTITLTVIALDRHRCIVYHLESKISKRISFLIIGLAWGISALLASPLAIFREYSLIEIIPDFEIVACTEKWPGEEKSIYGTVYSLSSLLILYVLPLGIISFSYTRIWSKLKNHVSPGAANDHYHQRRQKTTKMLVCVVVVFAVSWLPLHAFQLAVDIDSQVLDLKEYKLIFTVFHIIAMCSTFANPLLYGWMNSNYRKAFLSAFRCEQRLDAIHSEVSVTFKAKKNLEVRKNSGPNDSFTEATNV

diet-induced obese mice = test: Subchronic, repeated dose study in diet-induced obese mice; format: in vivo, mouse; details: DIO mice
human NPY1R = target: T1, human NPY1R (Homo sapiens, UniProt P25929); test: Competitive radioligand binding, membrane preparations, 125I-PYY1–36; details: up to 1 μM
T1 sequence (P25929 1-384): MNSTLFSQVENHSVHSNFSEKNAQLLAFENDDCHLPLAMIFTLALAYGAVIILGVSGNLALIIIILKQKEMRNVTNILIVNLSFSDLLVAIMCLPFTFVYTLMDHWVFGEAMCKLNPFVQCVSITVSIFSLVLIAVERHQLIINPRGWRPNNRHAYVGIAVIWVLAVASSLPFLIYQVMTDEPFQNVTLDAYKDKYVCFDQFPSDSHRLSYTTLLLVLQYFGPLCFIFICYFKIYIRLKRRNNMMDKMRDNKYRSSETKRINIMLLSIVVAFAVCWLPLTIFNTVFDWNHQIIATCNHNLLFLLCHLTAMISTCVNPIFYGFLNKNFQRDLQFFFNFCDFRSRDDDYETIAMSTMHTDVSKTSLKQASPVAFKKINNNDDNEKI

human NPY4R = human NPY4R (Homo sapiens, UniProt P50391); test: Competitive radioligand binding, membrane preparations, 125I-PP; details: up to 1 μM
Chain of human NPY4R (P50391 whole entry): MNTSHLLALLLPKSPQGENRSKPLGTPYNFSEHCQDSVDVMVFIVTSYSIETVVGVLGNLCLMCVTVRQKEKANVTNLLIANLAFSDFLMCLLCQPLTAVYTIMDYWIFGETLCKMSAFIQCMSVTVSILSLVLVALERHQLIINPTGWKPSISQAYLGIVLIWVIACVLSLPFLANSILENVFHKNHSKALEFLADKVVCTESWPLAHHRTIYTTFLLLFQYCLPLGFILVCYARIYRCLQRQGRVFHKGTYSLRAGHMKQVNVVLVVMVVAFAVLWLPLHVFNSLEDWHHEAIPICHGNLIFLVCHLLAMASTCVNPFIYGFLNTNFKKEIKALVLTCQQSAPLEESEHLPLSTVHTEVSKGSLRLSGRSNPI

[1] = Pharmacokinetic study in mice; format: in vivo; details: male, NMRI, mouse, plasma, sc, 30 nmol/kg
Outline: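 Male NMRI mice got a single dose of 30 nmol/kg, IV (N = 2) or SC (N = 3), in 50 mM phosphate pH 7.0 with 5% mannitol at 5 mL/kg. Plasma was sampled at several times after dosing, stored at -20 °C, and quantified by LC-MS/MS.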

[2] = Pharmacokinetic study in dogs; format: in vivo; details: male, beagle, dog, plasma, sc, 5 nmol/kg
Outline: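 Male beagles were dosed once, IV 1.25 nmol/kg (N = 2) or SC 5 nmol/kg (N = 3). Plasma was sampled at several times after dosing, stored at -20 °C, and assayed by LC-MS/MS.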

male NMRI mice = test: Acute food intake in lean mice; format: in vivo, mouse
Outline: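 Males, 5 weeks old on arrival, 4/cage, lights off 3 PM, chow ad libitum. Randomised by bodyweight (n = 7–8/group) with a vehicle group (50 mM phosphate pH 7.0, 5% mannitol; 5 mL/kg). Fasted from 6 h before night, dosed SC once 1 h before dark. Hourly food intake over 24 h as % of vehicle mean. ED50 by nonlinear fit.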

male C57BL/6JRj mice = test: Acute gastric emptying in lean mice; format: in vivo, mouse
Outline: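 Males aged 9–10 weeks were fasted 8.5 h, then a basal blood glucose sample was taken for randomisation. After a further 30 min fast they got one SC dose. At 3 h, glucose 2 g/kg plus acetaminophen 100 mg/kg was gavaged (10 mL/kg). Blood acetaminophen and glucose were measured pre-load (20 min) and at 10, 30 and 60 min post-load. Gastric emptying was read as change in acetaminophen exposure.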

[3] = tested on: Diet-induced obese (DIO) male C57BL6/J mice; test: 3D whole-brain c-Fos imaging; format: in vivo, mouse; details: 8 nmol/kg, 4 h after dosing
Outline: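 Perfused 4 h post-dose. Brains were c-Fos immunolabelled, iDISCO+-cleared and imaged whole by light-sheet microscopy. c-Fos+ cells were atlas-mapped and counted per region, with region-wise statistics against vehicle.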

cynomolgus monkeys = test: Cardiovascular study in cynomolgus monkeys; format: in vivo, cynomolgus monkey; details: subcutaneous supratherapeutic doses
[4] = tested on: Chow-fed male C57BL/6JRj mice; test: 3D whole-brain imaging by light-sheet fluorescence microscopy; format: in vivo, mouse; details: single s.c. dose 100 nmol/kg; SFO, AP, ME, choroid plexus, ARH
Outline: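 Chow-fed males (n = 8/group) got one SC dose of unlabelled test compound or a Cy5-labelled analogue (Lys10), each 100 nmol/kg, and were killed at 6 h. Competition group: unlabelled 100 nmol/kg SC at 0, 8 and 24 h, labelled analogue 1 h later, killed after 1 h. Tongue was positive control. Tissue was perfusion-fixed, cleared and light-sheet imaged, giving atlas-aligned regional mean fluorescence (CVOs, ARH).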

Question: For BI 1820237 (peptide), which Ki (human NPY2R (human)) is on record?
Answer: 0.82 nM

Question: What does the source list for survodutide [reference compound]?
Answer: bodyweight lowering versus baseline (diet-induced obese mice; after 28 days, survodutide 7.5 nmol/kg): 17%; bodyweight lowering compared with the vehicle group (diet-induced obese mice; after 28 days, survodutide 7.5 nmol/kg alone or with 1 nmol/kg BI 1820237): 21%; lean mass (diet-induced obese mice; survodutide alone, or with 3 nmol/kg BI 1820237 at study start or 1 nmol/kg at Day 8): No significant change

Question: Which “binding to human NPY subtype 1” value (human NPY1R) does the source give for `CC[C@H](C)[C@H](NC(=O)[C@H](CCC(=O)O)NC(=O)[C@H](CCC(=O)O)NC(=O)[C@@H]1CCCN1C(=O)[C@H](CO)NC(=O)[C@H](C)NC(=O)[C@H](CC(=O)O)NC(=O)[C@H](CCC(=O)O)NC(=O)[C@H](CCC(=O)O)NC(=O)[C@@H]1CCCN1C(=O)[C@H](CCCCNC(=O)COCCOCCNC(=O)COCCOCCNC(=O)CC[C@H](NC(=O)CCCCCCCCCCCCCCCCC(=O)O)C(=O)O)NC(=O)[C@H](C)NC(=O)[C@@H]1CCCN1C(=O)[C@H](C)NC(=O)CC(C)C)C(=O)N[C@@H](CCC(N)=O)C(=O)N[C@@H](CCCNC(=N)N)C(=O)N[C@@H](Cc1ccc(O)cc1)C(=O)N[C@@H](Cc1ccc(O)cc1)C(=O)N[C@H](C(=O)N[C@@H](CO)C(=O)N[C@@H](CC(C)C)C(=O)N[C@@H](CCCNC(=N)N)C(=O)N[C@@H](Cc1c[nH]cn1)C(=O)N[C@@H](Cc1ccc(O)cc1)C(=O)N[C@@H](Cc1ccc(O)cc1)C(=O)N[C@@H](CC(N)=O)C(=O)N[C@@H](Cc1c[nH]c2ccccc12)C(=O)N[C@@H](CC(C)C)C(=O)N[C@H](C(=O)N[C@@H](CCCNC(=N)N)C(=O)N[C@@H](CCC(N)=O)C(=O)N[C@@H](CCCNC(=N)N)C(=O)N[C@@H](Cc1ccc(O)cc1)C(N)=O)[C@@H](C)O)C(C)C` [BI 1820237] here?
Answer: no binding was detected

Question: What about the “binding to human NPY subtype 4” value (human NPY4R) of the same compound?
Answer: no binding was detected

Question: And the Tmax [1]?
Answer: 3 h

Question: What about the MRT [2] of the same compound?
Answer: 103 h

Question: What about the “Emax, inhibition of food intake over 24 h” value (male NMRI mice; at the maximal tested dose of 100 nmol/kg) of the same compound?
Answer: ~85%

Question: What about the “ED50, inhibition of food intake over 24 h” value (male NMRI mice; single subcutaneous dose) of the same compound?
Answer: 14 nmol/kg

Question: What about the “ED50, reduction of gastric emptying” value (male C57BL/6JRj mice; lean mice, single dose, acetaminophen exposure) of the same compound?
Answer: ~2 nmol/kg

Question: What about the Glucose excursion (male C57BL/6JRj mice; oral glucose 2 g/kg, same experiment) of the same compound?
Answer: not affected

Question: And the “weight of the epididymal adipose tissue compared with the vehicle group” value (diet-induced obese mice; study end, BI 1820237 1 nmol/kg alone or with survodutide 7.5 nmol/kg)?
Answer: did not reduce

Question: And the “food intake reduction on Day 1, 24 h post-dosing” value (“food intake reduction” below) (diet-induced obese mice; 3 nmol/kg once daily s.c.)?
Answer: 18%

Question: What about the “food intake reduction” value (diet-induced obese mice; 10 nmol/kg once daily s.c.) of the same compound?
Answer: 59%

Question: What about the “maximal bodyweight-lowering effect (reduction)” value (diet-induced obese mice; 30 nmol/kg at Day 5 of dosing) of the same compound?
Answer: 9%

Question: What about the “food intake reduction” value (diet-induced obese mice; 30 nmol/kg once daily s.c.) of the same compound?
Answer: 71%

Question: What about the “bodyweight reduction at the end of the study (non-significant)” value (diet-induced obese mice; 30 nmol/kg once daily, 4 weeks) of the same compound?
Answer: 2%

Question: What about the “food intake after 4–5 days of dosing” value (diet-induced obese mice; 100 nmol/kg once daily) of the same compound?
Answer: higher than the food intake in the vehicle group

Question: And the “food intake reduction” value (diet-induced obese mice; 100 nmol/kg once daily s.c.)?
Answer: 56%

Question: What about the “food intake after 4–5 days of dosing” value (diet-induced obese mice; 3, 10 and 30 nmol/kg once daily) of the same compound?
Answer: returned to the level of the vehicle-treated group

Question: And the “effect on bodyweight at the end of the study” value (diet-induced obese mice; other doses (3, 10, 100 nmol/kg) once daily, 4 weeks)?
Answer: no effect

Question: And the “whole-brain c-Fos expression compared with vehicle” value [3]?
Answer: little or no difference

Question: What about the emesis (cynomolgus monkeys) of the same compound?
Answer: induced emesis

Question: Which results are given for `CC[C@H](C)[C@H](NC(=O)[C@H](CCC(=O)O)NC(=O)[C@H](CCC(=O)O)NC(=O)[C@@H]1CCCN1C(=O)[C@H](CO)NC(=O)[C@H](C)NC(=O)[C@H](CC(=O)O)NC(=O)[C@H](CCCCNC(=O)CCCCC[N+]1=C(C=CC=CC=C2N(C)c3ccccc3C2(C)C)C(C)(C)c2ccccc21)NC(=O)[C@H](CCC(=O)O)NC(=O)[C@@H]1CCCN1C(=O)[C@H](CCCCNC(=O)COCCOCCNC(=O)COCCOCCNC(=O)CC[C@H](NC(=O)CCCCCCCCCCCCCCCCC(=O)O)C(=O)O)NC(=O)[C@H](C)NC(=O)[C@@H]1CCCN1C(=O)[C@H](C)NC(=O)CC(C)C)C(=O)N[C@@H](CCC(N)=O)C(=O)N[C@@H](CCCNC(=N)N)C(=O)N[C@@H](Cc1ccc(O)cc1)C(=O)N[C@@H](Cc1ccc(O)cc1)C(=O)N[C@H](C(=O)N[C@@H](CO)C(=O)N[C@@H](CC(C)C)C(=O)N[C@@H](CCCNC(=N)N)C(=O)N[C@@H](Cc1c[nH]cn1)C(=O)N[C@@H](Cc1ccc(O)cc1)C(=O)N[C@@H](Cc1ccc(O)cc1)C(=O)N[C@@H](CC(N)=O)C(=O)N[C@@H](Cc1c[nH]c2ccccc12)C(=O)N[C@@H](CC(C)C)C(=O)N[C@H](C(=O)N[C@@H](CCCNC(=N)N)C(=O)N[C@@H](CCC(N)=O)C(=O)N[C@@H](CCCNC(=N)N)C(=O)N[C@@H](Cc1ccc(O)cc1)C(N)=O)[C@@H](C)O)C(C)C` [BI 3005788] (Isovaleryl-APAK([AEEA-AEEA-γGlu-C18 diacid])PEK(Cy5(nonsulfonated))DASPEEIQRYYVSLRHYYNWLTRQRY-NH2; N-terminus and C-terminus assumed)?
Answer: lowering of food intake up to 6 h post-dosing (male NMRI mice; acute dose 100 nmol/kg, Fig. S3a–b): comparable with BI 1820237 dosed at 30 nmol/kg; fluorescence signal distribution in the mouse brain [4]: accumulated in 5 circumventricular organs
